In ChEMBL document CHEMBL1122230, “Quantitative aspects of the receptor binding of cytokinin agonists and antagonists” (J Med Chem, 1983):

tested on: Nicotiana tabacum; experiment: Inhibition of 50% growth of tobacco callus derived from Nicotiana tabacum var on medium with 0.05 uM kinetin but without anti-cytokinin; NR=not reached to the maximum growth within the concentration range tested; type: functional, organism-based
Outline: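 Basal medium with 0.05 μM kinetin plus the test compound at a series of concentrations, pH 5.6 (1 N NaOH), autoclaved at 1.0 kg/cm² for 15 min. Three tobacco callus pieces of ca. 10 mg fresh weight were used per culture. I50 is the concentration giving 50% of the callus growth seen on kinetin medium without anticytokinin.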

Structure (SMILES) | Log 1/I50
Cc1nc(NCCO)c2cc[nH]c2n1 | Not reached

tested on: Nicotiana tabacum; experiment: Concentration at which 50% of maximum response of callus yield derived from Nicotiana tabacum var is obtained; type: functional
Outline: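 Three Nicotiana tabacum callus pieces of ca. 10 mg fresh weight were placed per culture. E50 is the concentration giving 50% of maximal callus yield.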

Structure (SMILES) | Log 1/E50
CCOCCNc1[nH]c(C)nc2nccc1-2 | -1.37
Cc1nc(Nc2cccc(Br)c2)c2cc[nH]c2n1 | -0.8
Cc1nc(NCc2ccccc2)c2cc[nH]c2n1 [ROLODINE] | -0.72
Cc1nc(NCCc2ccccc2)c2cc[nH]c2n1 | -1.37
CCCCCNc1[nH]c(C)nc2nccc1-2 | -0.72
Cc1nc(Nc2cccc(Cl)c2)c2cc[nH]c2n1 | -0.66
CCCCC(CC)CNc1[nH]c(C)nc2nccc1-2 (stereo unspecified) | -0.84
Cc1cccc(Nc2[nH]c(C)nc3nccc2-3)c1 | -1.12
Cc1nc(Nc2cccc(I)c2)c2cc[nH]c2n1 | -0.73
CC(C)=CCNc1[nH]c(C)nc2nccc1-2 | 0.08
